Data set [1] deals with NAD-dependent protein deacylase sirtuin-6 (Homo sapiens) (UniProt Q8N6T7). The data set can be described thus: Activation of N-terminal His-tagged human SIRT6 (1 to 355 residues) expressed in Escherichia coli M15(pREP4) assessed as increase in deacetylation activity using FdL1 substrate peptide incubated for 1 hr in presence of NAD+ by fluorescence assay. To be noted: filed as activator. The method, boiled down:
(§1)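 Deacetylation assay with the fluorophore-labelled FdL substrate, run alongside a control for artificial effects from the compound interacting with the fluorophore; fluorescence read-out.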

For data set [2], the target named is T1, NAD-dependent protein deacetylase sirtuin-1 (Homo sapiens, UniProt Q96EB6).
T1 sequence (Q96EB6 whole entry): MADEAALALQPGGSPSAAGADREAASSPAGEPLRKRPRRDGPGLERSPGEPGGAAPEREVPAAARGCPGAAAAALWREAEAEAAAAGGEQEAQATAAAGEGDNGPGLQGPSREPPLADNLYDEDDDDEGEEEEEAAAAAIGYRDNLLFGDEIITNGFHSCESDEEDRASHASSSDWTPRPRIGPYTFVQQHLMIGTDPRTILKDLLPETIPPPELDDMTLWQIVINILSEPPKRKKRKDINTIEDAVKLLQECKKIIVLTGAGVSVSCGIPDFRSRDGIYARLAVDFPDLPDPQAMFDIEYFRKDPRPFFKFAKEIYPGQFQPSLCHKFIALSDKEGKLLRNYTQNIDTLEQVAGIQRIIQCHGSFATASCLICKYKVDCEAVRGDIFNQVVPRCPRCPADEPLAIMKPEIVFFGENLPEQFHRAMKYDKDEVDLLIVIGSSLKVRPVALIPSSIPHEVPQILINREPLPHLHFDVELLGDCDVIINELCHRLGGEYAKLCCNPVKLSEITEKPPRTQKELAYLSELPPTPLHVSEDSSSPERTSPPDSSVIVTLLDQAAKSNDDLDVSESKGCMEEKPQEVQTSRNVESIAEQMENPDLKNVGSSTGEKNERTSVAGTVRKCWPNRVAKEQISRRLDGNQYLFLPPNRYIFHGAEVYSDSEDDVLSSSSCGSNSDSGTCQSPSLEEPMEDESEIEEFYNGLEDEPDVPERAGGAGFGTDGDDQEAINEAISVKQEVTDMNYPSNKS
In words: Inhibition of N-terminal His-tagged human full length recombinant SIRT1 expressed in Escherichia coli at 250 to 1000 uM by fluorescence based analysis. As to conditions: dose 250-1000 µM.

Data set [3] has as its target NAD-dependent protein deacylase sirtuin-6 (Homo sapiens) (UniProt Q8N6T7). In words: Activation of N-terminal His-tagged human SIRT6 (1 to 355 residues) expressed in Escherichia coli M15(pREP4) assessed as increase in substrate deacetylation activity using FdL1 substrate peptide at 250 to 1000 uM incubated for 1 hr in presence of NAD+ by fluorescence assay. To be noted: filed as activator, dose microM 250-1000, time 1.0 hrs. The method, boiled down:
as §1

Data set [4] shares this target. The data set can be described thus: Activation of His-tagged N-terminal truncated human SIRT6 (13 to 355 residues) expressed in Escherichia coli BL21 (DE3) codon+ cells assessed as increase in deacetylation activity using acetyl-H3K9 peptide as substrate incubated for 2 hrs in presence of NAD+ by mass spectrometric analysis relative to control. As to conditions: filed as activator.

The target in data set [5] is T2, NAD-dependent protein deacetylase sirtuin-3, mitochondrial (Homo sapiens, UniProt Q9NTG7).
T2 sequence (Q9NTG7 whole entry): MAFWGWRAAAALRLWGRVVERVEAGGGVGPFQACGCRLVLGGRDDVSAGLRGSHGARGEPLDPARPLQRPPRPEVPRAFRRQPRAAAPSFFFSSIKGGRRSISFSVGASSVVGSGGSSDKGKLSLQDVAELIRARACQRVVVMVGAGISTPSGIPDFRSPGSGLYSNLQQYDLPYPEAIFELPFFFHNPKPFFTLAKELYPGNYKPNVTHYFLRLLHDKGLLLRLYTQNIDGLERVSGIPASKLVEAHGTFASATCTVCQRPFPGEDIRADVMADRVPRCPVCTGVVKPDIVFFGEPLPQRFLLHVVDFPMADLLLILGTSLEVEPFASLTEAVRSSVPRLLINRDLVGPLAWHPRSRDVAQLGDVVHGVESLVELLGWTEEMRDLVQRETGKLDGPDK
The data set can be described thus: Inhibition of N-terminal His-tagged human recombinant SIRT3 (118 to 399 residues) expressed in Escherichia coli assessed as decrease in substrate deacetylation using QPK(acetyl-K) as substrate at 250 to 1000 uM incubated for 30 mins by fluorescence based analysis. As to conditions: 0.5 h, dose 250-1000 µM.

Data set [6] addresses NAD-dependent protein deacylase sirtuin-6 (Homo sapiens) (UniProt Q8N6T7). In words: Activation of N-terminal His-tagged human SIRT6 (1 to 355 residues) expressed in Escherichia coli M15(pREP4) assessed as increase in deacetylation activity using acetyl-H3K9 peptide as substrate incubated for 2 hrs in presence of NAD+ by mass spectrometric analysis relative to control. The method, boiled down:
(§2)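 Deacetylation measured by mass spectrometry using an unlabelled acetylated peptide that represents the physiological histone H3 Lys9 site (H3K9ac); compound tested across a dose range.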

Data set [7] addresses T3, NAD-dependent protein deacetylase sirtuin-2 (Homo sapiens, UniProt Q8IXJ6).
T3 sequence (Q8IXJ6 whole entry): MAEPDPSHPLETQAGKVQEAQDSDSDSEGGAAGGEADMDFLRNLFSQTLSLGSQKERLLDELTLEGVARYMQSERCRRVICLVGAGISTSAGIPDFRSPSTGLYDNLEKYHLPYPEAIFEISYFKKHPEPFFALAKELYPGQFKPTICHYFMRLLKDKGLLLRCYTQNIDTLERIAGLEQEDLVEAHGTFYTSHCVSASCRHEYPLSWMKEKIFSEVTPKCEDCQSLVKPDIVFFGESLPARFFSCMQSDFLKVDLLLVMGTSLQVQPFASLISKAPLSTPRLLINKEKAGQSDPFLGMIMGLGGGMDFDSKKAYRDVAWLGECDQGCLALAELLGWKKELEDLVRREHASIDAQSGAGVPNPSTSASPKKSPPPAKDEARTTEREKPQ
In words: Inhibition of N-terminal His-tagged human recombinant SIRT2 (55 to 356 residues) expressed in Escherichia coli Rossetta2 cells assessed as decrease in substrate deacetylation activity using QPK(acetyl-K) as substrate at 250 to 1000 uM incubated for 30 mins by fluorescence based analysis. To be noted: 0.5 h, dose 250-1000 µM.

For data set [8], the target named is NAD-dependent protein deacylase sirtuin-6 (Homo sapiens) (UniProt Q8N6T7). The data set can be described thus: Activation of N-terminal His-tagged human SIRT6 (1 to 355 residues) expressed in Escherichia coli M15(pREP4) assessed as increase in deacetylation activity using acetyl-H3K9 peptide as substrate incubated for 2 hrs in presence of NAD+ by mass spectrometric analysis. As to conditions: filed as activator. The gist of the method: as §2

Structures are written as SMILES. Calls of active or inactive are those of the source. No cut-off for these calls is given here.

Experimental findings from ChEMBL document CHEMBL4725480 (ACS Med Chem Lett, 2020) are described below.

Sequence of NAD-dependent protein deacylase sirtuin-6 (Homo sapiens) (Q8N6T7 whole entry, the tested form may be a part): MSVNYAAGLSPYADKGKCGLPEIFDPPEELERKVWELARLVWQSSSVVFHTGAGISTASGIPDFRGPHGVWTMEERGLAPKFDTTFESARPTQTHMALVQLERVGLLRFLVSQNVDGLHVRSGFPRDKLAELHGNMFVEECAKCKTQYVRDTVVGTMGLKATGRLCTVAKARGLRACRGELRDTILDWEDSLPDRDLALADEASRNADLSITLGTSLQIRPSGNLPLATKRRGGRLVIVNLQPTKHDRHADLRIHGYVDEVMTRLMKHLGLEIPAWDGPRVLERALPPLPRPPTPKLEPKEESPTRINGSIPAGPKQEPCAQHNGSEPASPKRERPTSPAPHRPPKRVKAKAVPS

In the case of `CC(C)n1c(/C=C/C(O)CC(O)CC(=O)O)c(-c2ccc(F)cc2)c2ccccc21` (stereo not drawn) [FLUVASTATIN], the result in data set [1] and in data set [3] was Active. Also, the “inhibition (INH)” value in data set [2], in data set [5] and in data set [7] was “Active” in each case. The fold change (FC) was 4 in data set [4] and over 3 in data set [6]. The Activity entry in data set [8] is “Dose-dependent effect”.
